Calls of active or inactive are those of the source.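 Rule for the calls, unless noted: active = inhibition at or above 50% at 10 µM; inactive = inhibition below 50%.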
Key:
[1] = inhibitors of TNFa-induced NFkB p65 translocation, primary screen, imaging, HUVEC, MLSMR starter and 10KST1 sets (AID 438;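 active = inhibition above 20% together with a positive visual image hit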;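 note: compound added about 3h40 before a 20 min TNFalpha stimulation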;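 for inhibition: signal is the nuclear over cytoplasmic p65 intensity ratio per well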); conditions: HUVEC TNFa-induced p65 nuclear translocation; cell count: measured here: nuclei count (cytotoxicity indicator), at 2.08 µM; inhibition: at 2 µM, stronger effect = higher value, 0% TNFa-plus-vehicle, 100% no-TNFa wells
[2] = reduction of polyQ htt aggregates in cells – imaging, exon1htt(103Q)mCFP cells, high-content imaging, primary screen (AID 483;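 active = visual image review flags a hit and inhibition of aggregation exceeds 20%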;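 note: compound exposure lasted 3 days before fixation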;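 for nuclei count: percent of the per-plate median nuclei count of sample wells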); conditions: exon1htt(103Q)mCFP cell line, aggregate imaging, at 2 µM; inhibition of aggregation: stronger effect = higher value; nuclei count: measured here: cell count, toxicity
[3] = endothelial E-selectin expression blockers – imaging, HUVEC, immunofluorescence, MLSMR starter and 10KST1 sets, primary screen (AID 487;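 active = visually confirmed hit in the image check and inhibition above 20%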;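 for inhibition: signal is fraction of cell area covered by stained E-selectin grains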;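 for nuclei count: 100% = median nuclei count of all wells on the same plate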); conditions: HUVEC TNFalpha-induced E-selectin immunofluorescence imaging, at 2 µM; inhibition: stronger effect = higher value; nuclei count: measured here: cell number, toxicity
[4] = biological target: Voltage-gated potassium channel subunit beta-2 (Rattus norvegicus) (UniProt P62483); assay: inhibitors of rat Kvbeta2 reductase activity – biochemical, NADPH fluorescence, primary screen (AID 622;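 active = fluorescence slope higher than the sample average by over 3 SD, cut at about -0.22 in these data, passing the limit was not always enough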;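 note: slope of raw intensity against log time taken from 70 to 1610 s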); conditions: recombinant KvBeta, 4-cyanobenzaldehyde reduction, at 10 µM, stronger effect = higher value
[5] = biological target: Voltage-gated potassium channel subunit beta-2 (Rattus norvegicus) (UniProt P62483); assay: enhancers of rat Kvbeta2 NADPH turnover – biochemical, NADPH fluorescence, primary screen (AID 623;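 active = NADPH fluorescence slope more negative than the mean of all samples by about 3 SD, 99.7% confidence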;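 note: fluorescence intensity change per second fitted from 20 to 320 s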); conditions: Recombinant KvBeta, NADPH fluorescence decrease slope, 10 min; at 10 µM; stronger effect = lower value
[6] = biological target: Muscarinic acetylcholine receptor M4 (Homo sapiens) (UniProt P08173); assay: M4-linked GIRK flux change, two-sided – cell-based, HEK293 M4/GIRK, thallium flux, BTC-AM, M4 allosteric agonist project, primary screen (AID 625;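 active = fluorescence slope after compound addition differing from the mean of all tested samples at 99.7% confidence, mostly higher but some lower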;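 note: thallium influx through GIRK channels coupled to M4 in HEK293 cells with BTC-AM dye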); conditions: at 10 µM, actives lie on both sides
How it was run: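 Assay system: HEK293 cells with M4 receptor and GIRK channels / Controls: carbachol and DMSO controls / Schedule: 1 h dye loading, 2 min kinetic read / Technique: kinetic fluorescence with BTC-AM dye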

[7] = blockers of RIG-like receptor reporter activation – cell-based, Sendai virus stimulus, luciferase, 10K MLSCN set, TLR/RLR signaling modifier project, primary screen (AID 602276); conditions: HEK293 RL24 IRF3 luciferase reporter, at 10 µM, stronger effect = higher value;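 note: firefly luciferase from ISG56 promoter only with Renilla not read in this screen; 0% = Sendai virus plus DMSO and 100% = medium plus DMSO without virus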
[8] = TLR3 IRF3 reporter activation blockers – cell-based, poly I:C stimulus, luciferase, 10K MLSCN set, primary screen (AID 602277;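 active = inhibition of the reporter signal at or above 50%; inactive = inhibition below 50%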); conditions: HEK293-TLR3 RL24 IRF3 luciferase reporter, at 10 µM, stronger effect = higher value

Chain of Muscarinic acetylcholine receptor M4 (Homo sapiens) (P08173 whole entry, looked up): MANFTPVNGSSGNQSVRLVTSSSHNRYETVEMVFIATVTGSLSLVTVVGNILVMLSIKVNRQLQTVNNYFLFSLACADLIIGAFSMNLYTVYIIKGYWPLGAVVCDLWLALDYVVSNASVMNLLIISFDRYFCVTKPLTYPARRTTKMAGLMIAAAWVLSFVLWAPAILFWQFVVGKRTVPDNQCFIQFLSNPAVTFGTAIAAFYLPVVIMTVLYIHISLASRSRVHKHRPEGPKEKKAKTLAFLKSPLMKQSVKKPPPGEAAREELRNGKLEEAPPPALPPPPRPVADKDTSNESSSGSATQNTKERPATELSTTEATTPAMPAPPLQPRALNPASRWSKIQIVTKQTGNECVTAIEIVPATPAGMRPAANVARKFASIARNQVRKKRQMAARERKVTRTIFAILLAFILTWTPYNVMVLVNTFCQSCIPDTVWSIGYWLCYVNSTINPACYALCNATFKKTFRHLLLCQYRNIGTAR
Chain of Voltage-gated potassium channel subunit beta-2 (Rattus norvegicus) (P62483 whole entry, looked up): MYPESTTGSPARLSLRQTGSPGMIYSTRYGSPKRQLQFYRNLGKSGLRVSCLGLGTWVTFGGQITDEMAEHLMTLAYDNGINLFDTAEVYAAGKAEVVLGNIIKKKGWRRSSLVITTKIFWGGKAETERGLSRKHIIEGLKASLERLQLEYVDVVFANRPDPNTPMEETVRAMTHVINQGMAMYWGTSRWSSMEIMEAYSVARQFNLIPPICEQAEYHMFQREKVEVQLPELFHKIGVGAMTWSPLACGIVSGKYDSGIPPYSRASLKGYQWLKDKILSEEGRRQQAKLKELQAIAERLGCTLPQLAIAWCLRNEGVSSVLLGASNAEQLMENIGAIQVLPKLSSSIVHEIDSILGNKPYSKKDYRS

Compound	cell count [1]	inhibition [1]	inhibition of aggregation [2]	nuclei count [2] [%]	inhibition [3]	nuclei count [3] [%]	fluorescence slope [4]	NADPH fluorescence slope [5]	fluorescence slope [6]	inhibition [7]	inhibition [8]
COc1ccc(-c2[nH]nc3c2C(c2ccccc2OC(=O)N2CCOCC2)C(C#N)=C(N)O3)cc1 (stereo not drawn)	663	-15.1% (inactive)	-9.9% (inactive)	104	-15.6% (inactive)	104	-0.574 (inactive)	-3.5e-05 (inactive)	0.00609 (inactive)	25.8% (inactive)	19% (inactive)
O=C(O)C1C2C=CC(O2)C1C(=O)NCc1ccc(Cl)cc1 (stereo not drawn)	714	-7.5% (inactive)	22.6% (inactive)	95.5	16.4% (inactive)	100	-0.531 (inactive)	-3.3e-05 (inactive)	0.0043 (inactive)	11.9% (inactive)	5.33% (inactive)
CCSc1nc2c(c(=O)n(C)c(=O)n2C)n1Cc1ccc(Cl)cc1	440	3.3% (inactive)	0.4% (inactive)	106	-15.6% (inactive)	112	-0.527 (inactive)	-4.7e-05 (inactive)	0.00489 (inactive)	11.8% (inactive)	4.67% (inactive)
CCOC(=O)CSc1nc2cc(C(=O)NCc3ccco3)ccc2c(=O)n1-c1ccc(F)cc1	329	7.7% (inactive)	-7.1% (inactive)	104	7.7% (inactive)	92.9	-0.481 (inactive)	0.000117 (inactive)	0.00969 (inactive)	-7.4% (inactive)	-0.0676% (inactive)
CCc1ccc2oc(-c3cc(N)ccc3Cl)nc2c1	563	-33.7% (inactive)	3% (inactive)	98.1	-53.6% (inactive)	110	-0.298 (inactive)	8.8e-06 (inactive)	0.006 (inactive)	-31.8% (inactive)	-60.1% (inactive)
CC1(C)CC(=O)C(C=NCCO)=C(O)C1	416	-1.8% (inactive)	57% (active)	23.4	-45.4% (inactive)	123	-0.243 (inactive)	-2.1e-05 (inactive)	0.00793 (inactive)	21.7% (inactive)	-0.595% (inactive)
Cc1nnc(SCc2cnc(-c3ccccc3)o2)[nH]c1=O	332	-2.2% (inactive)	12.4% (inactive)	92.7	-82.5% (inactive)	118	-0.591 (inactive)	-1.9e-05 (inactive)	0.00323 (inactive)	10.2% (inactive)	12.4% (inactive)
CC1=C(C(N)=O)C(c2ccc(Cl)cc2Cl)n2ncnc2N1 (stereo not drawn)	631	-2.5% (inactive)	18.4% (inactive)	105	-129% (inactive)	106	-0.558 (inactive)	2e-05 (inactive)	0.00707 (inactive)	29.3% (inactive)	33.2% (inactive)
Cc1ccc(-n2ncc3c(Nc4c(C)n(C)n(-c5ccccc5)c4=O)ncnc32)c(C)c1	443	9.3% (inactive)	6.8% (inactive)	96.6	-81.8% (inactive)	120	-0.538 (inactive)	-2.2e-05 (inactive)	0.0045 (inactive)	13.9% (inactive)	12.5% (inactive)
COc1ccc(C2NC(c3ccc(OC)c(OC)c3OC)C(C)C(=O)C2C)c(OC)c1OC (stereo not drawn)	663	-16.3% (inactive)	2.6% (inactive)	141	-142% (inactive)	104	-0.474 (inactive)	-2.1e-05 (inactive)	0.00551 (inactive)	14.8% (inactive)	25.4% (inactive)
COc1ccc(N2CCN(C(=O)CSc3ccccc3N)CC2)cc1	334	-3% (inactive)	7.8% (inactive)	96.1	-18.9% (inactive)	106	-0.501 (inactive)	-0.00016 (inactive)	0.00478 (inactive)	4.54% (inactive)	22.7% (inactive)
CCOC(=O)c1cc2sccc2n1CC(=O)Nc1ccc(OC)cc1OC	550	-28.2% (inactive)	2.8% (inactive)	96.6	-22.6% (inactive)	107	-0.542 (inactive)	5.3e-06 (inactive)	0.00418 (inactive)	19% (inactive)	32.5% (inactive)
COc1cccc(NC(=O)Nc2cccs2)c1	355	-1.5% (inactive)	-5.7% (inactive)	93.5	9.9% (inactive)	115	-0.483 (inactive)	0.00014 (inactive)	0.00925 (active)	-20.2% (inactive)	-76.7% (inactive)
CN(C)S(=O)(=O)c1ccc(C(=O)N2CCC(c3nc4ccccc4o3)CC2)cc1	468	8.2% (inactive)	-9.7% (inactive)	103	40.1% (inactive)	95	-0.427 (inactive)	-9.6e-05 (inactive)	0.00556 (inactive)	10.5% (inactive)	12.2% (inactive)
Cc1nnc(NC(=O)Nc2cccc(Cl)c2)s1	481	-9.3% (inactive)	-4.3% (inactive)	66.7	9.5% (inactive)	114	-0.574 (inactive)	-1.8e-05 (inactive)	0.00561 (inactive)	-25% (inactive)	-88.8% (inactive)
COCCn1c(N)c(C(=O)Nc2sc3c(c2C(=O)OC)CCCC3)c2nc3ccccc3nc21	670	14.9% (inactive)	21.8% (inactive)	84.1	5.1% (inactive)	100	-0.57 (inactive)	4.8e-06 (inactive)	0.00595 (inactive)	19.4% (inactive)	9.11% (inactive)
CCN(CC)C(=O)c1ccc(NS(=O)(=O)c2ccccc2)cc1	444	0.9% (inactive)	-9.8% (inactive)	112	-22.4% (inactive)	117	-0.478 (inactive)	-0.000282 (inactive)	0.0035 (inactive)	-7.99% (inactive)	-12.2% (inactive)
CC1=C(C#N)C(=O)NC(C)(C)C1	410	4.1% (inactive)	-3.7% (inactive)	100	6.4% (inactive)	109	-0.413 (inactive)	1.8e-05 (inactive)	0.00867 (inactive)	13.9% (inactive)	21.4% (inactive)
COc1ccc(-c2noc(CN3CCC(Cc4ccccc4)CC3)n2)cc1	322	-0.7% (inactive)	-24.1% (inactive)	104	-98.5% (inactive)	123	-0.553 (inactive)	6.3e-06 (inactive)	0.00696 (inactive)	-7.04% (inactive)	-6.07% (inactive)
COC(=O)c1ccc(-c2ccc(CNCC(O)c3ccccc3)o2)cc1 (stereo not drawn)	400	3.2% (inactive)	-6% (inactive)	111	-27.1% (inactive)	115	-0.313 (inactive)	-1.1e-05 (inactive)	0.00598 (inactive)	13.2% (inactive)	13.8% (inactive)
Cc1onc(-c2c(Cl)cccc2Cl)c1C(=O)NCCCN1CCOCC1	618	3.6% (inactive)	13.7% (inactive)	100	-48.9% (inactive)	84	-0.47 (inactive)	-2.9e-05 (inactive)	0.00479 (inactive)	9.5% (inactive)	10.6% (inactive)
CCS(=O)(=O)N1CCC(C(=O)NC2CCCCC2)CC1	572	4.5% (inactive)	7.8% (inactive)	110	15.2% (inactive)	118	-0.483 (inactive)	-0.000241 (inactive)	0.00287 (inactive)	10% (inactive)	16% (inactive)
CN(CCCC(=O)Nc1ccncc1)S(=O)(=O)c1ccc(Cl)cc1	573	-5.7% (inactive)	-13.4% (inactive)	106	-18.9% (inactive)	127	-0.584 (inactive)	2.2e-07 (inactive)	0.00791 (inactive)	-14.2% (inactive)	-29.3% (inactive)
Cc1cc(C)c(NC(=O)C2CCCN2CCO)c(C)c1 (stereo not drawn)	553	-0.3% (inactive)	-3.4% (inactive)	92.5	-4.2% (inactive)	84.4	-0.514 (inactive)	-6.1e-05 (inactive)	0.00468 (inactive)	-8.07% (inactive)	-8.13% (inactive)
CCc1ccccc1NC(=O)CN(c1cccc(OC)c1)S(C)(=O)=O	345	2.5% (inactive)	-3.1% (inactive)	99	-28.2% (inactive)	111	-0.544 (inactive)	-7.9e-05 (inactive)	0.00451 (inactive)	-7.55% (inactive)	-6.22% (inactive)
Cn1cc(CC(=O)Nc2cccc(C#N)c2)c2ccccc21	414	-0.7% (inactive)	23.9% (inactive)	83.5	13.7% (inactive)	97.2	-0.47 (inactive)	-1.8e-05 (inactive)	0.00535 (inactive)	3.88% (inactive)	-0.551% (inactive)
N#Cc1cc2sc3nnc(-c4ccncc4)n3c2cc1C#N	728	10.9% (inactive)	-17.6% (inactive)	49.6	22.9% (inactive)	77.1	-0.529 (inactive)	1.4e-05 (inactive)	0.0043 (inactive)	5.55% (inactive)	-16.8% (inactive)
S=c1nc(C2CC2)[nH]c2ccccc12	469	0.8% (inactive)	-8.3% (inactive)	106	-99% (inactive)	118	-0.49 (inactive)	-4.4e-05 (inactive)	0.0139 (active)	19% (inactive)	20.9% (inactive)

Reference: PubChem BioAssay
